In ChEMBL document CHEMBL3286180, “Efficacious inhaled PDE4 inhibitors with low emetic potential and long duration of action for the treatment of COPD” (J Med Chem, 2014):
Converted amounts (≈) assume the structure as drawn. The source made the active and inactive calls. The rule behind the calls is not given here.

Experiments:
Rattus norvegicus [1] = assay: (§1) Half life in rat at 1 mg/kg, iv; format: ADME, organism-based; design: dose 1 mg/kg, route intravenous; details: in vivo
Outline: (§2)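 Rat pharmacokinetics were run at 1 mg/kg, given iv or by intratracheal instillation, with 2−3 animals per study.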

Rattus norvegicus [2] = assay: Antiinflammatory activity in Sprague-Dawley rat assessed as inhibition of LPS-induced bronchoalveolar lavage neutrophils at 0.01 to 0.1 mg/ml, inhalation administered as nebulized suspension; format: functional, organism-based
Outline: (§3)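 Rats were given the compound as an aqueous nebulized aerosol by nose-only inhalation 30 min before LPS challenge. Dose is expressed as mg/mL nebulizer concentration. Lung neutrophilia was the readout, and terminal lung concentration (nM) was measured. Groups held 8−10 animals per treatment.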

Blood [3] = assay: Antiinflammatory activity in human whole blood assessed as inhibition of LPS-induced TNFalpha production after 20 hrs by ELISA; format: functional, tissue-based
Rattus norvegicus [4] = assay: Antiinflammatory activity in Sprague-Dawley rat assessed as inhibition of LPS-induced bronchoalveolar lavage neutrophils measured as LPS duration at 0.03 to 3 mg/ml, inhalation administered as nebulized suspension; format: functional, organism-based
Outline: (§4)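 Duration protocol: rats received a nose-only inhalation of nebulized aqueous compound solution 12 h before LPS challenge. Dose is expressed as mg/mL nebulizer concentration. Readout was LPS-induced pulmonary neutrophilia, with terminal lung concentration (nM) measured. Groups held 8−10 animals per treatment.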

[5] = Aqueous solubility of the compound at pH 7.4; format: physicochemical; details: aqueous medium
[6] = biological target: 3',5'-cyclic-AMP phosphodiesterase 4B (Homo sapiens, UniProt Q07343); assay: Inhibition of human recombinant PDE4B using [3H]cAMP by packard topcount scintillation counting analysis
Sequence of 3',5'-cyclic-AMP phosphodiesterase 4B (Q07343 whole entry): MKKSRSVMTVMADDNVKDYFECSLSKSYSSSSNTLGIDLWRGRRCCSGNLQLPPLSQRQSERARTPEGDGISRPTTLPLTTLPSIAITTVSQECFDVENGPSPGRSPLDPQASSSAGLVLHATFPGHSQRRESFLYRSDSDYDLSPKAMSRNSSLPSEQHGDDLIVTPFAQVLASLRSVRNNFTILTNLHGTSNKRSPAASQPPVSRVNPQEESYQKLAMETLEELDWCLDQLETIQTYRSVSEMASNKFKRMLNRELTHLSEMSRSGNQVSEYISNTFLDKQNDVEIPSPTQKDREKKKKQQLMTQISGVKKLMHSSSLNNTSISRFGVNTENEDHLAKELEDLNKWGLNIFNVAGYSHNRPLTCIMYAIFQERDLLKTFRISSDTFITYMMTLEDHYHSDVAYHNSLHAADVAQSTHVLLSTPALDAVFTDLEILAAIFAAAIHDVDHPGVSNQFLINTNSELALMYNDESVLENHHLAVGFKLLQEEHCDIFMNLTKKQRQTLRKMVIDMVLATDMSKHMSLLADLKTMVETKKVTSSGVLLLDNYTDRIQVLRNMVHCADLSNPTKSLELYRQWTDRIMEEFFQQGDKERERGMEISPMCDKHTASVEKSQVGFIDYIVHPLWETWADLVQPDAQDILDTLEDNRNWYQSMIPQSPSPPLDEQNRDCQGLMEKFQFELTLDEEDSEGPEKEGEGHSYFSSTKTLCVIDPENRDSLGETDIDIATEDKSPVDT

Rattus norvegicus [7] = assay: (§5) Volume of distribution at steady state in rat at 1 mg/kg, iv; format: ADME, organism-based; design: dose 1 mg/kg, route intravenous; details: in vivo
[8] = Intrinsic clearance in human liver microsomes; format: ADME; details: read-out: CLH
Rattus norvegicus [9] = assay: Antiinflammatory activity in Sprague-Dawley rat assessed as inhibition of LPS-induced bronchoalveolar lavage neutrophils up to 350 nM, inhalation administered as nebulized […] treated 12 hr before LPS challenge; format: functional, organism-based; outline: as §4
[10] = Half life in rat at 1 mg/kg, it; format: ADME, organism-based; design: dose 1 mg/kg, route endotracheal; details: in vivo, inhaled or intranasal; outline: as §2
Rattus norvegicus [11] = assay: Antiinflammatory activity in Sprague-Dawley rat assessed as inhibition of LPS-induced bronchoalveolar lavage neutrophils at 0.03 mg/ml, inhalation administered as nebulized suspension; format: functional, organism-based; outline: as §3
Blood [12] = assay: tissue or blood; details: Rattus norvegicus, 20 h, read-out: pIC50 (converted)
[13] = Fraction unbound in human plasma; format: ADME, cell-free
PBMC = assay: Antiinflammatory activity in human PBMC assessed as inhibition of LPS-induced TNFalpha production after 20 hrs by fluorescence linked immunosorbant assay; format: functional, cell-based
[14] = as §1; format: ADME, organism-based; design: dose 1 mg/kg, route intravenous; details: in vivo; outline: as §2
[15] = biological target: Voltage-gated inwardly rectifying potassium channel KCNH2 (Homo sapiens, UniProt Q12809); assay: Inhibition of human ERG
Sequence of Voltage-gated inwardly rectifying potassium channel KCNH2 (Q12809 whole entry): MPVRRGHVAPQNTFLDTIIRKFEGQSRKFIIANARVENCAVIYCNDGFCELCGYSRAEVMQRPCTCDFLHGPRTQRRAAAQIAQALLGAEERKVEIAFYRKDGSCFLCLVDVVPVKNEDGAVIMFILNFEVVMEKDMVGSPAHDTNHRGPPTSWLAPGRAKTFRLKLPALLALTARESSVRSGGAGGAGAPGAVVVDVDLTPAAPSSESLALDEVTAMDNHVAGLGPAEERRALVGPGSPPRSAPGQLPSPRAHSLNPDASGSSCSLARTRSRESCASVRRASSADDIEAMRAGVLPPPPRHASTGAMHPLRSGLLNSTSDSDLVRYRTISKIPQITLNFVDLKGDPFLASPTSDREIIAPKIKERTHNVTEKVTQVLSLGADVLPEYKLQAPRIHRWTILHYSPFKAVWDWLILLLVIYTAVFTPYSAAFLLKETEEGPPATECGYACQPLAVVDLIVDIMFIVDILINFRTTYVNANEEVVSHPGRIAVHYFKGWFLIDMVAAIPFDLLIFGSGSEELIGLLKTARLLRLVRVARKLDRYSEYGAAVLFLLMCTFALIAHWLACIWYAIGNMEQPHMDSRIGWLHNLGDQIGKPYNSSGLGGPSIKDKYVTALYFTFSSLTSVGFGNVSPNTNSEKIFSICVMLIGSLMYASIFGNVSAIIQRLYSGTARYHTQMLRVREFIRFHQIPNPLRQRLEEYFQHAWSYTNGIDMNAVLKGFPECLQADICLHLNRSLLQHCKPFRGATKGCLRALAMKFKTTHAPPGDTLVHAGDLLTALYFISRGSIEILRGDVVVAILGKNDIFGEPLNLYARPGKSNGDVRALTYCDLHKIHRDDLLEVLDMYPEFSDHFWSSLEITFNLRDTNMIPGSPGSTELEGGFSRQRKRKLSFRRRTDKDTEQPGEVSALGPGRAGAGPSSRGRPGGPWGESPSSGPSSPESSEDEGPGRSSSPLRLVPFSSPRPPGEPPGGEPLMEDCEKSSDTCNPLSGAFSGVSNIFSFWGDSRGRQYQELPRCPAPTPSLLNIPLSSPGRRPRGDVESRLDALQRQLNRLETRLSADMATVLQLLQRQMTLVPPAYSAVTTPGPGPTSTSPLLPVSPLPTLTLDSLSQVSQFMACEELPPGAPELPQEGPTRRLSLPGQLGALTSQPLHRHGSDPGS

Cytochrome P450 2C9 = Cytochrome P450 2C9 (Homo sapiens, UniProt P11712); assay: Inhibition of CYP2C9 (unknown origin); format: ADME
Sequence of Cytochrome P450 2C9 (P11712 whole entry): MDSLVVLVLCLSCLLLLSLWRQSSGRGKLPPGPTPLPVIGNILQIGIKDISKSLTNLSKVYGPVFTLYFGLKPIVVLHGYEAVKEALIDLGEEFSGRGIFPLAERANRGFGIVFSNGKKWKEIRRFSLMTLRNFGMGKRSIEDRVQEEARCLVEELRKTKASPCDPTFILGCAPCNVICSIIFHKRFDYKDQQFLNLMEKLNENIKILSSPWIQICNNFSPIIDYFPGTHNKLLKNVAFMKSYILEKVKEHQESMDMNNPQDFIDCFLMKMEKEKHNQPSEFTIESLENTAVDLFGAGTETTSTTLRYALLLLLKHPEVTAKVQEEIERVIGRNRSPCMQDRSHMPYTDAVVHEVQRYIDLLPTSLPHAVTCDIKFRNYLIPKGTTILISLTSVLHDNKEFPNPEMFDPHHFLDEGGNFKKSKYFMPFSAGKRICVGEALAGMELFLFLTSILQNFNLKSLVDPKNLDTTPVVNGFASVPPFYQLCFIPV

Rattus norvegicus [16] = assay: Antiinflammatory activity in Sprague-Dawley rat assessed as inhibition of LPS-induced bronchoalveolar lavage neutrophils at 0.1 mg/ml, inhalation administered as nebulized suspension; format: functional, organism-based; outline: as §3
Cytochrome P450 2D6 = Cytochrome P450 2D6 (Homo sapiens, UniProt P10635); assay: Inhibition of CYP2D6 (unknown origin); format: ADME
Sequence of Cytochrome P450 2D6 (P10635 whole entry, canonical isoform): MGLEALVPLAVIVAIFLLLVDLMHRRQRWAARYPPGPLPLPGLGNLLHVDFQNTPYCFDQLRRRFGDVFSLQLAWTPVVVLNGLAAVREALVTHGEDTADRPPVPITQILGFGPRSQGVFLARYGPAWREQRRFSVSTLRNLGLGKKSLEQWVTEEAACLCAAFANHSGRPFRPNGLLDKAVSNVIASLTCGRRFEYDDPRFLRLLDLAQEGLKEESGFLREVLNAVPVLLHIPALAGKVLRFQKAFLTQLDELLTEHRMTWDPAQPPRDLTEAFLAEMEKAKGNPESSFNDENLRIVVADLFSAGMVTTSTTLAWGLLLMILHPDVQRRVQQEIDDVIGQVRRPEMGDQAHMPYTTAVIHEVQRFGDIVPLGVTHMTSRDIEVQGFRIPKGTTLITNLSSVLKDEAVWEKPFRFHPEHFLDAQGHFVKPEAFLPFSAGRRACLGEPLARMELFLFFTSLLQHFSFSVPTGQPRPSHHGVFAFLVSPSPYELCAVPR

CYP (isoform not stated) = assay: Time dependent inhibition of CYP (unknown origin) at 50 uM; format: ADME; details: human; read-out: TDI
[17] = Clearance in rat at 1 mg/kg, iv; format: ADME, organism-based; design: dose 1 mg/kg, route intravenous; details: in vivo; outline: as §2
Cytochrome P450 3A4 = Cytochrome P450 3A4 (Homo sapiens, UniProt P08684); assay: Inhibition of CYP3A4 (unknown origin); format: ADME
Sequence of Cytochrome P450 3A4 (P08684 whole entry): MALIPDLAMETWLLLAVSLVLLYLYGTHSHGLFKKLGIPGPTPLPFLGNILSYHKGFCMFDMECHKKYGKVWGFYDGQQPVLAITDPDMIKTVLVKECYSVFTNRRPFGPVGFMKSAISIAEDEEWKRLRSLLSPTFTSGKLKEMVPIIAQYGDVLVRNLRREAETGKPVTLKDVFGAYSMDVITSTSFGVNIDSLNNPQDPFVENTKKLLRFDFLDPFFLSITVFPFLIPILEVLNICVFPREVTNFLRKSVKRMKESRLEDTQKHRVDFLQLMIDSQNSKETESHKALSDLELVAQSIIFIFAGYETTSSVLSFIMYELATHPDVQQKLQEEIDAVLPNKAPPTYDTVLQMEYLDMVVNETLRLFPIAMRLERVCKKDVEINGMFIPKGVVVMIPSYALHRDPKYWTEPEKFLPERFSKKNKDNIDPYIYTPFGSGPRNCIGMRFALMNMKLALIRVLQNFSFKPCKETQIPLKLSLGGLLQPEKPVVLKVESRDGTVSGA

[18] = as §5; format: ADME, organism-based; design: dose 1 mg/kg, route intravenous; details: in vivo, read-out: Vdss
[19] = Lipophilicity, log D of the compound; format: physicochemical; details: octanol/water
[20] = Fraction unbound in rat plasma; format: ADME, cell-free
Rattus norvegicus [21] = assay: Antiinflammatory activity in Sprague-Dawley rat assessed as inhibition of LPS-induced bronchoalveolar lavage neutrophils at 0.01 mg/ml, inhalation administered as nebulized suspension; format: functional; outline: as §3
Rattus norvegicus [22] = assay: Apparent volume of distribution in rat at 1 mg/kg, iv; format: ADME, organism-based; design: dose 1 mg/kg, route intravenous; details: in vivo; outline: as §2
Cytochrome P450 2C19 = Cytochrome P450 2C19 (Homo sapiens, UniProt P33261); assay: Inhibition of CYP2C19 (unknown origin); format: ADME
Sequence of Cytochrome P450 2C19 (P33261 whole entry): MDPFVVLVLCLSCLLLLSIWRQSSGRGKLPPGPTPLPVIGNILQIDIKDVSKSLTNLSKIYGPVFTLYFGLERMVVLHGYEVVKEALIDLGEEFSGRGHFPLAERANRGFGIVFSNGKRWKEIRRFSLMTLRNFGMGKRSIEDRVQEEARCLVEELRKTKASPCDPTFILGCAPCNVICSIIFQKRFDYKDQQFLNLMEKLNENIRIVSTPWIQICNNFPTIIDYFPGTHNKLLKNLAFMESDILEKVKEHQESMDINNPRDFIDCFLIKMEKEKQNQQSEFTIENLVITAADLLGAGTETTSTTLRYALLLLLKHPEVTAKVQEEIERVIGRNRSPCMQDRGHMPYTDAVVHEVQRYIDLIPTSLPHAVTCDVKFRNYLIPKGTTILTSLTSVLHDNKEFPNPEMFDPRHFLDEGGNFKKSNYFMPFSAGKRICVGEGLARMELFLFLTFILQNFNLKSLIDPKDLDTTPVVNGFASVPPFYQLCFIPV

Rattus norvegicus [23] = assay: Antiinflammatory activity in Sprague-Dawley rat assessed as inhibition of LPS-induced bronchoalveolar lavage neutrophils measured as LPS duration at 0.1 mg/ml, inhalation administered as nebulized suspension; format: functional, organism-based; outline: as §4
[24] = Intrinsic clearance in rat hepatocytes measured per 10^6 cells; format: ADME, cell-based, Hepatocyte; details: read-out: CLH
Rattus norvegicus [25] = assay: Antiinflammatory activity in Sprague-Dawley rat assessed as inhibition of LPS-induced bronchoalveolar lavage neutrophils measured as LPS duration at 0.01 mg/ml, inhalation administered as nebulized suspension; format: functional, organism-based; details: 0.1 mg/ml, in the assay text read “0.1 mg/ml” for “0.01 mg/ml”; outline: as §4

Question: What does the source list for `COc1cccc(Nc2c(C(N)=O)cnc3c(C)cc(S(=O)(=O)c4cccc(C(=O)N(C)C)c4)cc23)c1` [GSK-256066]?
Answer: t1/2 (Rattus norvegicus [1]): 14.9 h; inhibition (Rattus norvegicus [2]): inactive; IC50 (Blood [3]): 0.316 nM; inhibition (Rattus norvegicus [4]): Active; solubility [5]: 1.2 µM (≈ 0.622 µg/mL); IC50 [6]: < 0.01 nM; Vdss (Rattus norvegicus [7]): 0.75 L/kg; microsomal CLint [8]: > 150 µL/min/mg; inhibition (Rattus norvegicus [9]): inactive; half-life [10]: 8.1 h; inhibition (Rattus norvegicus [11]): Active; IC50 (Blood [12]): 0.251 nM; fraction unbound [13]: 0.015; IC50 (PBMC): 0.00316 nM

Question: Which half-life [14] does the source give for `Cc1cc(C(=O)N[C@H]2CC[C@@H](NC(=O)c3cc(F)cnc3Oc3cccc(-c4ccc(O)cc4CN4CCOCC4)c3)CC2)nn1C` here?
Answer: Its half-life is 13 h.

Question: And the IC50 [15]?
Answer: The IC50 was 31600 nM.

Question: And the IC50 (Cytochrome P450 2C9)?
Answer: Its IC50 is 251 nM.

Question: And the inhibition (Rattus norvegicus [16])?
Answer: Its inhibition is “Active”.

Question: And the IC50 (Cytochrome P450 2D6)?
Answer: Its IC50 is greater than 10000 nM.

Question: And the solubility [5]?
Answer: Its solubility is 250 µM (≈ 161 µg/mL).

Question: And the inhibition at 50 µM (CYP (isoform not stated))?
Answer: The inhibition at 50 µM was 73%.

Question: And the clearance [17]?
Answer: The clearance was 69 mL/min/kg.

Question: What about the IC50 (Cytochrome P450 3A4) of the same compound?
Answer: The IC50 was 501 nM.

Question: And the Vd [18]?
Answer: Its Vd is 2.6 L/kg.

Question: What about the logD [19] of the same compound?
Answer: The logD was 3.1.

Question: And the microsomal CLint [8]?
Answer: Its microsomal CLint is greater than 150 µL/min/mg.

Question: What about the fraction unbound [20] of the same compound?
Answer: Its fraction unbound is 0.1.

Question: And the “inhibition (INH)” value (Rattus norvegicus [21])?
Answer: Its value is 37%.

Question: What about the Vz/F (Rattus norvegicus [22]) of the same compound?
Answer: The Vz/F was 76 L/kg.

Question: And the IC50 (Cytochrome P450 2C19)?
Answer: Its IC50 is 6310 nM.

Question: What about the fraction unbound [13] of the same compound?
Answer: The fraction unbound was 0.056.

Question: And the IC50 (PBMC)?
Answer: The IC50 was 0.0631 nM.

Question: And the inhibition (Rattus norvegicus [23])?
Answer: Its inhibition is “Active”.

Question: And the hepatocyte CLint [24]?
Answer: Its hepatocyte CLint is 120 µL/min/1e6 cells.

Question: And the inhibition (Rattus norvegicus [25])?
Answer: The inhibition was “Active”.
